Substrate in data set [1]: CC(C)(C)OCC1CNc2nc(N)nc(O)c2N1
Kind of data set: (§1) Tyrosine hydroxylase (isolated from bovine adrenal medulla) cofactor activity. A digest of the protocol:
(§2)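 Tyrosine hydroxylase was purified from bovine adrenal medulla by partial trypsin digestion, giving a model of the high-affinity form, then ammonium sulfate fractionation. Activity was measured as release of ³H₂O from L-(3,5-³H)tyrosine, with velocities expressed relative to tetrahydrobiopterin.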

Substrate in data set [2]: CCCCCCCCOCC1CNc2nc(N)nc(O)c2N1
Described as §1. The essentials: as §2

Substrate in data set [3]: CC(C)COCC1CNc2nc(N)nc(O)c2N1
The description is as §1. A digest of the protocol:
as §2

Substrate in data set [4]: CCCOCC1CNc2nc(N)nc(O)c2N1
Described as §1. A digest of the protocol: as §2

Substrate in data set [5]: COCC1CNc2nc(N)nc(O)c2N1
The data set is described as §1. The essentials: as §2

Substrate in data set [6]: CC(C)OCC1CNc2nc(N)nc(O)c2N1
The description is as §1. A digest of the protocol:
as §2

Substrate in data set [7]: CC1(C)CNc2nc(N)nc(O)c2N1
The data set is described as §1. A digest of the protocol:
as §2

Substrate in data set [8]: CC1CNc2nc(N)[nH]c(=O)c2N1
Described as §1. A digest of the protocol: as §2

Substrate in data set [9]: CCOCC1CNc2nc(N)nc(O)c2N1
The description is as §1. The essentials: as §2

Substrate in data set [10]: CCCCCOCC1CNc2nc(N)nc(O)c2N1
The description is as §1. A digest of the protocol: as §2

Substrate in data set [11]: COCCOCC1CNc2nc(N)nc(O)c2N1
Described as §1. A digest of the protocol: as §2

Data set [12] concerns the target Tyrosine hydroxylase (Bos taurus). Kind of data set: Tested in isolated enzyme assay for its cofactor activity against tyrosine hydroxylase (isolated from bovine adrenal medulla) expressed as Michaelis-Menten constant.
Substrate in data set [13]: CCCCCCCCOCC1CNc2nc(N)nc(O)c2N1
Kind of data set: (§3) Tested in isolated enzyme assay for its cofactor activity against phenylalanine hydroxylase (isolated from rat liver) expressed as Michaelis-Menten constant. The essentials: (§4)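 Phenylalanine hydroxylase was isolated from rat liver and purified on phenyl-Sepharose. Tyrosine formed was quantified by liquid chromatography with fluorescence detection, and velocities were expressed relative to tetrahydrobiopterin.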

Substrate in data set [14]: CC(O)C(O)C1CNc2nc(N)nc(O)c2N1
The description is as §3. A digest of the protocol:
as §4

Substrate in data set [15]: CCCOCC1CNc2nc(N)nc(O)c2N1
Described as §3. The essentials:
as §4

Substrate in data set [16]: COCC1CNc2nc(N)nc(O)c2N1
Described as §3. The essentials:
as §4

Substrate in data set [17]: CC(C)OCC1CNc2nc(N)nc(O)c2N1
Described as §3. The essentials:
as §4

Substrate in data set [18]: CC1(C)CNc2nc(N)nc(O)c2N1
The data set is described as §3. The essentials:
as §4

Substrate in data set [19]: CC1CNc2nc(N)[nH]c(=O)c2N1
Described as §3. A digest of the protocol:
as §4

Substrate in data set [20]: CCOCC1CNc2nc(N)nc(O)c2N1
The description is as §3. The essentials:
as §4

Substrate in data set [21]: COCCOCC1CNc2nc(N)nc(O)c2N1
The data set is described as §3. The essentials: as §4

Substrate in data set [22]: CCCCOCC1CNc2nc(N)nc(O)c2N1
The data set is described as §3. The essentials: as §4

Compound in data set [23]: CC1CNc2nc(N)[nH]c(=O)c2N1
The data set is described as follows: Tested in isolated enzyme assay for its cofactor activity against tryptophan hydroxylase (isolated from rat brain stem) expressed as Michaelis-Menten constant (calculated in the presence of platinum catalyst).

Substrate in data set [24]: CCCCCCCCOCC1CNc2nc(N)nc(O)c2N1
Kind of data set: (§5) Tested in isolated enzyme assay for its cofactor activity against tryptophan hydroxylase (isolated from rat brain stem) expressed as Michaelis-Menten constant. The essentials:
(§6)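 The tryptophan hydroxylase source was a desalted 40000g supernatant of rat brain stem, with velocities expressed relative to tetrahydrobiopterin.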

Substrate in data set [25]: CC(O)C(O)C1CNc2nc(N)nc(O)c2N1
Described as §5. The essentials: as §6

Substrate in data set [26]: CCCOCC1CNc2nc(N)nc(O)c2N1
Described as §5. The essentials:
as §6

Substrate in data set [27]: COCC1CNc2nc(N)nc(O)c2N1
The data set is described as §5. The essentials: as §6

Substrate in data set [28]: CC(C)OCC1CNc2nc(N)nc(O)c2N1
The description is as §5. The essentials:
as §6

Substrate in data set [29]: CCOCC1CNc2nc(N)nc(O)c2N1
The data set is described as §5. The essentials: as §6

Substrate in data set [30]: CCCCOCC1CNc2nc(N)nc(O)c2N1
The data set is described as §5. A digest of the protocol:
as §6

Where “and” joins values, the source holds several entries; their conditions need not be identical. Equal entries are not always repeated.

B1: Tyrosine 3-monooxygenase (Bos taurus), P17289 (protein)
chain: MPTPNAASPQAKGFRRAVSELDAKQAEAIMSPRFVGRRQSLIQDARKEREKAEAAASSSESAEAAAWLERDGEAVLTLLFALPPTRPPALTRAIKVFETFEAHLHHLETRPAQPLRAGSPPLECFVRCEVPGPVVPALLSALRRVAEDVRAAGESKVLWFPRKVSELDKCHHLVTKFDPDLDLDHPGFSDQAYRQRRKLIAEIAFQYKQGDPIPHVEYTAEETATWKEVYSTLRGLYPTHACREHLEAFELLERFCGYREDRIPQLEDVSRFLKERTGFQLRPAAGLLSARDFLASLAFRVFQCTQYIRHASSPMHSPEPECCHELLGHVPMLADRTFAQFSQDIGLASLGVSDEEIEKLSTLYWFTVEFGLCKQNGEVKAYGAGLLSSYGELLHSLSEEPEIRAFDPDAAAVQPYQDQTYQPVYFVSESFSDAKDKLRSYASRIQRPFSVKFDPYTLAIDVLDSPHAIRHALDGVQDEMQALAHALNAIS
For B1, the Michaelis-Menten constant (Km) (usually the concentration of substrate that gives half-maximal velocity) in [1] is 120 µM; in data set [2] it was 44 µM; in [3], 80 µM; in data set [4] it was 28 µM and 22 µM; in data set [5], 84 µM; in data set [6], 45 µM and 55 µM. In addition, the Km in data set [7] was 77 µM and 105 µM; in data set [8], 133 µM and 51 µM; in data set [9], 52 µM and 23 µM; in data set [10] it was 65 µM; in [11], 200 µM; in [12] it was 22 µM.

B2: Phenylalanine-4-hydroxylase (Rattus norvegicus), P04176 (protein)
chain: MAAVVLENGVLSRKLSDFGQETSYIEDNSNQNGAISLIFSLKEEVGALAKVLRLFEENDINLTHIESRPSRLNKDEYEFFTYLDKRTKPVLGSIIKSLRNDIGATVHELSRDKEKNTVPWFPRTIQELDRFANQILSYGAELDADHPGFKDPVYRARRKQFADIAYNYRHGQPIPRVEYTEEEKQTWGTVFRTLKALYKTHACYEHNHIFPLLEKYCGFREDNIPQLEDVSQFLQTCTGFRLRPVAGLLSSRDFLGGLAFRVFHCTQYIRHGSKPMYTPEPDICHELLGHVPLFSDRSFAQFSQEIGLASLGAPDEYIEKLATIYWFTVEFGLCKEGDSIKAYGAGLLSSFGELQYCLSDKPKLLPLELEKTACQEYSVTEFQPLYYVAESFSDAKEKVRTFAATIPRPFSVRYDPYTQRVEVLDNTQQLKILADSINSEVGILCNALQKIKS
As for B2, the Km in data set [13] came out at 1 µM; in data set [14] it was 5.5 µM; in data set [15], 16 µM; in data set [16] it was 17 µM; in [17], 9 µM; in [18] it was 29 µM. Further, the Km in data set [19] was determined as 21 µM; in data set [20], 21 µM; in data set [21], 65 µM; in data set [22], 21 µM.

B3: Tryptophan 5-hydroxylase 1 (Rattus norvegicus), P09810 (protein)
chain: MIEDNKENKDHSSERGRVTLIFSLKNEVGGLIKALKIFQENHVNLLHIESRKSKRRNSEFEIFVDCDINREQLNDIFPLLKSHTTVLSVDSPDQLPEKEDVMETVPWFPKKISDLDFCANRVLLYGSELDADHPGFKDNVYRRRRKYFAELAMNYKHGDPIPKIEFTEEEIKTWGTIFRELNKLYPTHACREYLRNLPLLSKYCGYREDNVPQLEDVSNFLKERTGFSIRPVAGYLSPRDFLSGLAFRVFHCTQYVRHSSDPLYTPEPDTCHELLGHVPLLAEPSFAQFSQEIGLASLGASEETVQKLATCYFFTVEFGLCKQDGQLRVFGAGLLSSISELRHALSGHAKVKPFDPKVACKQECLITSFQDVYFVSESFEDAKEKMREFAKTVKRPFGVKYNPYTQSIQVLRDSKSITSAMNELRHDLDVVNDALARVSRWPSV
Consider B3, for which the Km in data set [23] was 355 µM; in data set [24], 11 µM; in [25], 49 µM; in [26], 92 µM; in data set [27] it was 33 µM; in [28] it was 129 µM. Also, the Km in data set [29] worked out at 44 µM; in data set [30], 84 µM.

The record behind these values is ChEMBL document CHEMBL1123591, “Synthetic analogues of tetrahydrobiopterin with cofactor activity for aromatic amino acid hydroxylases” (1987).
